System: MS2 coat protein
Experiment: apparent Kd, MS2 coat protein; higher = weaker binding; RNA-MaP array; FMN 200 µM where present
Summary of the method: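 Each design was made on Illumina sequencing-chip clusters by stalled E. coli RNA polymerase and titrated with SNAP-549-labelled MS2 coat protein from 0.7 or 1.5 nM, doubling to 3 µM, in the absence and then the presence of constant ligand. The buffer was 100 mM Tris-HCl pH 7.5, 80 mM KCl, 4 mM MgCl2, BSA, DTT, yeast tRNA and Tween-20. The apparent Kd is the median of filtered per-cluster fits of binding curves, with green signal normalised to red-channel RNA signal and control-cluster median Fmax.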

[1] = designed as: ON switch for flavin mononucleotide, no ligand
[2] = ligand present: flavin mononucleotide, designed as: ON switch for flavin mononucleotide
[3] = designed as: OFF switch for flavin mononucleotide, no ligand
[4] = ligand present: flavin mononucleotide, designed as: OFF switch for flavin mononucleotide

| Sequence | apparent Kd [1] [nM] | apparent Kd [2] [nM] | apparent Kd [3] [nM] | apparent Kd [4] [nM] |
| --- | --- | --- | --- | --- |
| GGGUGGCGUAGAGGAUAUAUGGUACAUGAGGAUCACCCAUGUGCAUAUGAUGUUCAUGUUUAUGUAUAGAAGGCUACGUCGCUA | 40.6 | 42.8 |  |  |
| UAAAGCUCCGAGAAGGUAUGCGUACAUGAGGAUCACCCAUGUCAAAGCAUAAGGAUAUCGUGUGCGUGCGUCGAAUGUAGGAAA | 10.2 | 5.55 |  |  |
| GAUUAAUGCAAGGAUAUGCUAUUAAUUUAUUUUGCAGAAGGUGCAACAUGAGGAUCACCCAUGUUGGAGGGUAU |  |  | 22.3 | 33.4 |
| UGUCGGAGCAGAGGAUAUUACAUGAGGAUCACCCAUGUAUAAACCAAUAGCUGGAAACAGCAAUGUAAGAAGGCUGCUCCGACA |  |  | 5.28 | 10.1 |
| AGACUGAAGCAAGGAUAUUGUAAGGUUAUCGUACAAGAAGGUGCUGUUUAUGUCUCUUUACAUGAGGAUCACCCAUGUUUUUAA | 22.2 | 23.5 |  |  |
| UUUUUUGUUGUGAGGAUAUCGUAUUCUUUUUGUUACGAGAAGGCACAUGAGGAUCACCCAUGUUUCUUGAUGUU |  |  | 15.8 | 27.3 |
| CCACGGCACUCGUUGGUACGGGCAGAGGAUAUCGACAUGAGGAUCACCCAUGUGGAUGUAUAUGUCGAGAAGGCUGAUUCGUCU |  |  | 44 | 197 |
| AUCAUCUUGUCAGGAUAUGCGUGUCGACGAAAGUAGACAAUCUUGAUAACAUGAGGAUCACCCAUGUAGAAGGGACGAGAUGAU |  |  | 21.6 | 24.5 |
| CGCAUGCGUAGAAUUAGUUGCUGACAGGAUAUGACAUGAGGAUCACCCAUGUGAUUUAAGAAGAGUCAGAAGGGUCACGAUGCG |  |  | 10.7 | 15.1 |
| UCCUGGCGAGGAUAUACAAAGUUUUUCACGUUUUGUUUCGAACAUGAGGAUCACCCAUGUAGAAGGUGCUACUG |  |  | 62.6 | 52.8 |
| AGUUGGCGAGGAUAUACAUGAGGAUCACCCAUGUGAGAGAAAAAAGUGAGAAAGAAAAGUAGAAGGCGCUGACA |  |  | 45.3 | 217 |
| AAAAAGCGAGGAUAUACAUGAGGAUCACCCAUGUGAAAAAAAAAAAAAAAAAAAAAAAGUAGAAGGCGCAAAAA |  |  | 85.8 | 65.3 |
| UGAUAGGACAGAGGAUAUACGUGCUAGAGAUACUAGCAAAGUUUCCUGACAUGAGGAUCACCCAUGUAGAAGGCUGUCCUAUCU |  |  | 6.56 | 20.9 |
| AUUAUAUAGCAAGGAUAUAGAAUAUUAUUUUAACAUGAGGAUCACCCAUGUAACCUUAUGUGUAGCUAGAAGGUGCAUUUAUUA |  |  | 73.2 | 109 |
| UUAACAUGAGGAUCACCCAUGUAUAGAUCGGUUAAUAGAAGUGAGGAUAUGCUUAAAUUCAGGUAGCAGAAGGCACUGGGUACU | 26.9 | 29.9 |  |  |
| CGUCAUUACUCAGGAUAUGCAUCAUACUUGAGGGCAGAAGGGAGUACAUGAGGAUCACCCAUGUACUAUGGGUGCCUAAGAGGU |  |  | 18.7 | 101 |
| CGGUAAACCACAGGAUAUGGCUAGCAUAGCUAGCCAGAAGGGUGGUCGAAACCAUGUAAAUACAUGAGGAUCACCCAUGUAUCC | 501 | 52.6 |  |  |
| GGGUACAUCGGAGGAUAUCAUGUAAAUACAUGAGGAUCACCCAUGUCGAUGGAGACAUCGGAGAAUGAGAAGGCCGAUGUACCG | 17.6 | 5.34 |  |  |
| AAAAAACAUGAGGAUCACCCAUGUAAGGAUAUGCUGAAAAACACGGAAAAAACGUGCAGCAGAAGGUACAAAAG |  |  | 59.5 | 85.9 |
| UUUAAGUCAGGAUAUCGUUAAUUUAAUUAUUUGUUUUAGUUCGAGAAGGGACAUGAGGAUCACCCAUGUAAUUU |  |  | 38.8 | 41.8 |
| CAGGUAGCUACAGGAUAUACACGUCUGGAUAAACCAGACGAAUACCUUACAUGAGGAUCACCCAUGUAGAAGGGUAGCUGCCUG |  |  | 16.9 | 19.8 |
| ACAUACAUUCGAGGAUAUCGGUGAUUAAUUUUACGAGAAGGCGAUUUAAGGCAUAAUGCUUUAGACAUGAGGAUCACCCAUGUA | 72.9 | 34.4 |  |  |
| AUUAUUAAAGUGAGGAUAUCUAGAGCUGCGGCUCUAGAGAAGGCACAUGAGGAUCACCCAUGUCUCAAUUAUUA |  |  | 18.7 | 54.4 |

— the EternaBench riboswitch data
